Results from ChEMBL document CHEMBL1153046, “Synthesis and antitumor activity of substituted triazolo[4,3-a]pyrimidin-6-sulfonamide with an incorporated thiazolidinone moiety” (2009).

Key:
Type in all cases: functional
[1] = tested on: HT-29; test: Growth inhibition of human HT-29 cells after 48 hrs by sulforhodamine B assay; details: HT-29, 48 h
In short: (§1)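 NCI 60-cell-line panel. Cells are grown in RPMI1640 with 5% fetal calf serum and 2 mM L-glutamine, seeded at a density set by growth characteristics, and preincubated 24 h. Compound is tested at a minimum of five concentrations at 10-fold dilution, with 48 h continuous exposure. Viability is read by sulforhodamine B protein assay. GI50, TGI and LC50 come from dose-response curves.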

[2] = tested on: NCI-H460; test: Growth inhibition of human NCI-H460 cells after 48 hrs by sulforhodamine B assay; details: NCI-H460, 48 h; in short: as §1
[3] = tested on: K562; test: Growth inhibition of human K562 cells after 48 hrs by sulforhodamine B assay; details: K562, 48 h; in short: as §1
[4] = tested on: HCC 2998; test: Growth inhibition of human HCC2998 cells after 48 hrs by sulforhodamine B assay; details: HCC 2998, 48 h; in short: as §1
[5] = tested on: MDA-MB-231; test: Growth inhibition of human MDA-MB-231 cells after 48 hrs by sulforhodamine B assay; details: MDA-MB-231, 48 h; in short: as §1
[6] = tested on: DU-145; test: Growth inhibition of human DU145 cells after 48 hrs by sulforhodamine B assay; details: DU-145, 48 h; in short: as §1
[7] = tested on: EKVX; test: Growth inhibition of human EKVX cells after 48 hrs by sulforhodamine B assay; in short: as §1
[8] = tested on: COLO 205; test: Growth inhibition of human COLO205 cells after 48 hrs by sulforhodamine B assay; details: COLO 205, 48 h; in short: as §1
[9] = tested on: KM12; test: Growth inhibition of human KM12 cells after 48 hrs by sulforhodamine B assay; details: KM12, 48 h; in short: as §1
[10] = tested on: NCI-H226; test: Growth inhibition of human NCI-H226 cells after 48 hrs by sulforhodamine B assay; details: NCI-H226, 48 h; in short: as §1
[11] = tested on: SNB-19; test: Growth inhibition of human SNB19 cells after 48 hrs by sulforhodamine B assay; details: SNB-19, 48 h
In short: (§2)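 NCI 60-cell-line panel (nine cancer types), with cells grown in RPMI1640 plus 5% fetal calf serum and 2 mM L-glutamine. Cells are seeded at a density that depends on the line and preincubated 24 h. Compounds are then applied at a minimum of five 10-fold dilutions over a 5-log range with 48 h continuous exposure. Viability is read by SRB protein assay, and GI50 is derived from dose-response curves in units of 10^-5 M.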

[12] = tested on: SF-295; test: Growth inhibition of human SF295 cells after 48 hrs by sulforhodamine B assay; details: SF-295, 48 h; in short: as §1
[13] = tested on: NCI-H322M; test: Growth inhibition of human NCI-H322M cells after 48 hrs by sulforhodamine B assay; in short: as §1
[14] = tested on: U-251; test: Growth inhibition of human U251 cells after 48 hrs by sulforhodamine B assay; details: U-251, 48 h; in short: as §2
[15] = tested on: A498; test: Growth inhibition of human A498 cells after 48 hrs by sulforhodamine B assay; details: A498, 48 h; in short: as §1
[16] = tested on: MDA-MB-435; test: Growth inhibition of human MDA-MB-435 cells after 48 hrs by sulforhodamine B assay; details: MDA-MB-435, 48 h; in short: as §1
[17] = tested on: HCT-116; test: Growth inhibition of human HCT116 cells after 48 hrs by sulforhodamine B assay; details: HCT-116, 48 h; in short: as §1
[18] = tested on: RXF 393; test: Growth inhibition of human RXF393 cells after 48 hrs by sulforhodamine B assay; details: RXF 393, 48 h; in short: as §1
[19] = Growth inhibition of human Hs 578T cells after 48 hrs by sulforhodamine B assay; in short: as §1
[20] = tested on: SF-539; test: Growth inhibition of human SF539 cells after 48 hrs by sulforhodamine B assay; details: SF-539, 48 h; in short: as §1
[21] = tested on: HL-60(TB); test: Growth inhibition of human HL-60(TB) cells after 48 hrs by sulforhodamine B assay; details: HL-60, 48 h
In short: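 NCI 60-cell-line panel. Cells were grown in RPMI1640 with 5% fetal calf serum and 2 mM L-glutamine, seeded at a density suited to each line, and preincubated 24 h. Compounds were tested at a minimum of five concentrations at 10-fold dilutions over a 5-log range, with 48 h continuous exposure. Growth was read by sulforhodamine B protein staining, and GI50 was taken from dose-response curves.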

[22] = Growth inhibition of human […] cells after 48 hrs by sulforhodamine B assay; in short: as §1
[23] = tested on: MOLT-4; test: Growth inhibition of human MOLT4 cells after 48 hrs by sulforhodamine B assay; details: MOLT-4, 48 h; in short: as §1
[24] = tested on: A549; test: Growth inhibition of human A549 cells after 48 hrs by sulforhodamine B assay; details: A549, 48 h; in short: as §1
[25] = tested on: OVCAR-8; test: Growth inhibition of human OVCAR8 cells after 48 hrs by sulforhodamine B assay; details: OVCAR-8, 48 h; in short: as §1
[26] = tested on: CCRF-CEM; test: Growth inhibition of human CCRF-CEM cells after 48 hrs by sulforhodamine B assay; in short: as §1
[27] = tested on: SK-MEL-2; test: Growth inhibition of human SK-MEL-2 cells after 48 hrs by sulforhodamine B assay; details: SK-MEL-2, 48 h; in short: as §1
[28] = tested on: IGROV-1; test: Growth inhibition of human IGROV1 cells after 48 hrs by sulforhodamine B assay; details: IGROV-1, 48 h; in short: as §1
[29] = tested on: UACC-257; test: Growth inhibition of human UACC257 cells after 48 hrs by sulforhodamine B assay; details: UACC-257, 48 h; in short: as §2
[30] = tested on: MCF7; test: Growth inhibition of human MCF7 cells after 48 hrs by sulforhodamine B assay; details: MCF7, 48 h; in short: as §1
[31] = read-out: LC50 (the source's name)

COc1ccc(/C=N/c2nc3[nH]nc(C)n3c(=O)c2S(=O)(=O)NN2C(=O)C(CN3CCOCC3)SC2c2ccc(OC)cc2)cc1 (stereo unspecified)
GI50 [1]: 26.7 µM
GI50 [2]: 87.7 µM
TGI [2]: > 100 µM
GI50 [3]: 13 µM
LC50 [3]: 80.5 µM
TGI [3]: 32.3 µM
GI50 [4]: 22 µM
LC50 [4]: > 100 µM
TGI [4]: > 100 µM
GI50 [5]: 25.3 µM
LC50 (50% lethal concentration) [5]: > 100 µM
TGI [5]: > 100 µM
GI50 [6]: 28.8 µM
LC50 (concentration giving 50% net cell kill) [6]: > 100 µM
TGI [6]: > 100 µM
GI50 [7]: 93.9 µM
TGI [7]: > 100 µM
GI50 [8]: 66.2 µM
TGI [8]: > 100 µM
GI50 [9]: 36.1 µM
GI50 [10]: 53.6 µM
LC50 (concentration killing 50% of cells) [10]: > 100 µM
TGI [10]: > 100 µM
GI50 [11]: > 100 µM
TGI [11]: > 100 µM
GI50 [12]: 33.2 µM
LC50 (concentration killing 50% of cells) [12]: > 100 µM
TGI [12]: > 100 µM
GI50 [13]: 39.8 µM
TGI [13]: > 100 µM
GI50 [14]: 40.4 µM
LC50 [14]: > 100 µM
TGI [14]: > 100 µM
GI50 [15]: 25.5 µM
LC50 (concentration giving 50% net cell kill) [15]: > 100 µM
TGI [15]: 69.2 µM
GI50 [16]: 35 µM
TGI [16]: > 100 µM
GI50 [17]: 29.7 µM
LC50 (concentration killing 50% of cells) [17]: > 100 µM
TGI [17]: 97.3 µM
GI50 [18]: 15 µM
TGI [18]: > 100 µM
CC50 [18, 31]: > 100 µM
GI50 [19]: 41.1 µM
LC50 (concentration killing 50% of cells) [19]: > 100 µM
TGI [19]: > 100 µM
GI50 [20]: 75.1 µM
LC50 [20]: > 100 µM
TGI [20]: > 100 µM
GI50 [21]: 9.8 µM
LC50 [21]: 74.3 µM
TGI [21]: 27.2 µM
GI50 [22]: 16.4 µM
TGI [22]: 44.3 µM
CC50 [22, 31]: > 100 µM
GI50 [23]: 13.6 µM
TGI [23]: 34.4 µM
CC50 [23, 31]: 86.8 µM
GI50 [24]: 29.6 µM
TGI [24]: > 100 µM
GI50 [25]: 31.4 µM
TGI [25]: > 100 µM
GI50 [26]: 25.8 µM
TGI [26]: 78.9 µM
GI50 [27]: 99.3 µM
LC50 (concentration killing 50% of cells) [27]: > 100 µM
TGI [27]: > 100 µM
GI50 [28]: 26 µM
LC50 [28]: > 100 µM
TGI [28]: 97.4 µM
GI50 [29]: 32.2 µM
LC50 [29]: > 100 µM
TGI [29]: > 100 µM
GI50 [30]: 77.3 µM
TGI [30]: > 100 µM
